Measured values: ChEMBL document CHEMBL1177643, “Synthesis, DNA-binding ability and anticancer activity of benzothiazole/benzoxazole-pyrrolo[2,1-c][1,4]benzodiazepine conjugates” (Bioorg Med Chem, 2010)

How the values were obtained:
[1] = system: Calf thymus DNA; assay: Binding affinity to calf thymus duplex-form DNA assessed as melting temperature at 1:5 compound/DNA ratio after 18 hrs; type: nucleic-acid assay; conditions: Bos taurus
[2] = system: CCRF-CEM; assay: Growth inhibition of human CCRF-CEM cells after 48 hrs by sulforhodamine B assay; type: functional
Procedure, shortened: (§1)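 Dose–response in each cell line over at least five concentrations at 10-fold dilutions, with 48 h continuous exposure and sulforhodamine B read-out.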

[3] = system: HL-60; assay: Growth inhibition of human HL-60(TB) cells after 48 hrs by sulforhodamine B assay; type: functional; conditions: HL-60, 48 h
Procedure, shortened: (§2)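 Panel of 60 human cancer cell lines; for each compound, dose–response curves per cell line measured at a minimum of five concentrations at 10-fold dilutions. Cells exposed continuously to drug for 48 h, and growth was read out by sulforhodamine B staining.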

[4] = system: K562; assay: Growth inhibition of human K562 cells after 48 hrs by sulforhodamine B assay; type: functional; conditions: K562, 48 h; procedure, shortened: as §2
[5] = system: MOLT-4; assay: Growth inhibition of human MOLT4 cells after 48 hrs by sulforhodamine B assay; type: functional; conditions: MOLT-4, 48 h; procedure, shortened: as §2
[6] = Growth inhibition of human […] cells after 48 hrs by sulforhodamine B assay; type: functional; procedure, shortened: as §2
[7] = system: SR; assay: Growth inhibition of human SR cells after 48 hrs by sulforhodamine B assay; type: functional; procedure, shortened: as §2
[8] = system: A549; assay: Growth inhibition of human A549 cells after 48 hrs by sulforhodamine B assay; type: functional; conditions: A549, 48 h; procedure, shortened: as §1
[9] = system: EKVX; assay: Growth inhibition of human EKVX cells after 48 hrs by sulforhodamine B assay; type: functional; procedure, shortened: as §1
[10] = system: HOP-62; assay: Growth inhibition of human HOP62 cells after 48 hrs by sulforhodamine B assay; type: functional; conditions: HOP-62, 48 h; procedure, shortened: as §2
[11] = system: HOP-92; assay: Growth inhibition of human HOP92 cells after 48 hrs by sulforhodamine B assay; type: functional; conditions: HOP-92, 48 h; procedure, shortened: as §2
[12] = system: NCI-H226; assay: Growth inhibition of human NCI-H226 cells after 48 hrs by sulforhodamine B assay; type: functional; conditions: NCI-H226, 48 h; procedure, shortened: as §2
[13] = system: NCI-H23; assay: Growth inhibition of human NCI-H23 cells after 48 hrs by sulforhodamine B assay; type: functional; conditions: NCI-H23, 48 h; procedure, shortened: as §2
[14] = system: NCI-H322M; assay: Growth inhibition of human NCI-H322M cells after 48 hrs by sulforhodamine B assay; type: functional; procedure, shortened: as §2
[15] = system: NCI-H460; assay: Growth inhibition of human NCI-H460 cells after 48 hrs by sulforhodamine B assay; type: functional; conditions: NCI-H460, 48 h; procedure, shortened: as §2
[16] = system: NCI-H522; assay: Growth inhibition of human NCI-H522 cells after 48 hrs by sulforhodamine B assay; type: functional; conditions: NCI-H522, 48 h; procedure, shortened: as §2
[17] = system: COLO 205; assay: Growth inhibition of human COLO205 cells after 48 hrs by sulforhodamine B assay; type: functional; conditions: COLO 205, 48 h; procedure, shortened: as §1
[18] = system: HCC 2998; assay: Growth inhibition of human HCC2998 cells after 48 hrs by sulforhodamine B assay; type: functional; conditions: HCC 2998, 48 h; procedure, shortened: as §2
[19] = system: HCT-116; assay: Growth inhibition of human HCT116 cells after 48 hrs by sulforhodamine B assay; type: functional; conditions: HCT-116, 48 h; procedure, shortened: as §2
[20] = system: HCT-15; assay: Growth inhibition of human HCT15 cells after 48 hrs by sulforhodamine B assay; type: functional; conditions: HCT-15, 48 h; procedure, shortened: as §2
[21] = system: HT-29; assay: Growth inhibition of human HT-29 cells after 48 hrs by sulforhodamine B assay; type: functional; conditions: HT-29, 48 h; procedure, shortened: as §2
[22] = system: KM12; assay: Growth inhibition of human KM12 cells after 48 hrs by sulforhodamine B assay; type: functional; conditions: KM12, 48 h; procedure, shortened: as §2
[23] = system: SW-620; assay: Growth inhibition of human SW620 cells after 48 hrs by sulforhodamine B assay; type: functional; conditions: SW-620, 48 h; procedure, shortened: as §2
[24] = system: SF-268; assay: Growth inhibition of human SF268 cells after 48 hrs by sulforhodamine B assay; type: functional; conditions: SF-268, 48 h; procedure, shortened: as §2
[25] = system: SF-295; assay: Growth inhibition of human SF295 cells after 48 hrs by sulforhodamine B assay; type: functional; conditions: SF-295, 48 h; procedure, shortened: as §2
[26] = system: SF-539; assay: Growth inhibition of human SF539 cells after 48 hrs by sulforhodamine B assay; type: functional; conditions: SF-539, 48 h; procedure, shortened: as §2
[27] = system: SNB-19; assay: Growth inhibition of human SNB19 cells after 48 hrs by sulforhodamine B assay; type: functional; conditions: SNB-19, 48 h; procedure, shortened: as §2
[28] = system: SNB-75; assay: Growth inhibition of human SNB75 cells after 48 hrs by sulforhodamine B assay; type: functional; conditions: SNB-75, 48 h; procedure, shortened: as §2
[29] = system: U-251; assay: Growth inhibition of human U251 cells after 48 hrs by sulforhodamine B assay; type: functional; conditions: U-251, 48 h; procedure, shortened: as §2
[30] = system: LOX IMVI; assay: Growth inhibition of human LOXIMVI cells after 48 hrs by sulforhodamine B assay; type: functional; procedure, shortened: as §2
[31] = system: Malme-3M; assay: Growth inhibition of human MALME-3M cells after 48 hrs by sulforhodamine B assay; type: functional; procedure, shortened: as §2
[32] = system: M14; assay: Growth inhibition of human M14 cells after 48 hrs by sulforhodamine B assay; type: functional; conditions: M14, 48 h; procedure, shortened: as §2
[33] = system: SK-MEL-2; assay: Growth inhibition of human SK-MEL-2 cells after 48 hrs by sulforhodamine B assay; type: functional; conditions: SK-MEL-2, 48 h; procedure, shortened: as §2
[34] = system: SK-MEL-28; assay: Growth inhibition of human SK-MEL-28 cells after 48 hrs by sulforhodamine B assay; type: functional; conditions: SK-MEL-28, 48 h; procedure, shortened: as §2
[35] = system: SK-MEL-5; assay: Growth inhibition of human SK-MEL-5 cells after 48 hrs by sulforhodamine B assay; type: functional; conditions: SK-MEL-5, 48 h; procedure, shortened: as §2
[36] = system: UACC-257; assay: Growth inhibition of human UACC257 cells after 48 hrs by sulforhodamine B assay; type: functional; conditions: UACC-257, 48 h; procedure, shortened: as §2
[37] = system: UACC-62; assay: Growth inhibition of human UACC62 cells after 48 hrs by sulforhodamine B assay; type: functional; conditions: UACC-62, 48 h; procedure, shortened: as §2
[38] = system: IGROV-1; assay: Growth inhibition of human IGROV1 cells after 48 hrs by sulforhodamine B assay; type: functional; conditions: IGROV-1, 48 h; procedure, shortened: as §2
[39] = system: OVCAR-3; assay: Growth inhibition of human OVCAR-3 cells after 48 hrs by sulforhodamine B assay; type: functional; conditions: OVCAR-3, 48 h; procedure, shortened: as §2
[40] = system: OVCAR-4; assay: Growth inhibition of human OVCAR4 cells after 48 hrs by sulforhodamine B assay; type: functional; conditions: OVCAR-4, 48 h; procedure, shortened: as §2
[41] = system: OVCAR-5; assay: Growth inhibition of human OVCAR5 cells after 48 hrs by sulforhodamine B assay; type: functional; conditions: OVCAR-5, 48 h; procedure, shortened: as §2
[42] = system: OVCAR-8; assay: Growth inhibition of human OVCAR8 cells after 48 hrs by sulforhodamine B assay; type: functional; conditions: OVCAR-8, 48 h; procedure, shortened: as §2
[43] = system: SK-OV-3; assay: Growth inhibition of human SKOV3 cells after 48 hrs by sulforhodamine B assay; type: functional; conditions: SK-OV-3, 48 h; procedure, shortened: as §2
[44] = system: 786-0; assay: Growth inhibition of human 786-0 cells after 48 hrs by sulforhodamine B assay; type: functional; conditions: 786-0, 48 h; procedure, shortened: as §1
[45] = system: A498; assay: Growth inhibition of human A498 cells after 48 hrs by sulforhodamine B assay; type: functional; conditions: A498, 48 h; procedure, shortened: as §1
[46] = system: ACHN; assay: Growth inhibition of human ACHN cells after 48 hrs by sulforhodamine B assay; type: functional; procedure, shortened: as §1
[47] = system: CAKI-1; assay: Growth inhibition of human Caki1 cells after 48 hrs by sulforhodamine B assay; type: functional; conditions: CAKI-1, 48 h; procedure, shortened: as §1
[48] = system: RXF 393; assay: Growth inhibition of human RXF393 cells after 48 hrs by sulforhodamine B assay; type: functional; conditions: RXF 393, 48 h; procedure, shortened: as §2
[49] = system: SN12C; assay: Growth inhibition of human SN12C cells after 48 hrs by sulforhodamine B assay; type: functional; procedure, shortened: as §2
[50] = system: TK-10; assay: Growth inhibition of human TK10 cells after 48 hrs by sulforhodamine B assay; type: functional; conditions: TK-10, 48 h; procedure, shortened: as §2
[51] = system: UO-31; assay: Growth inhibition of human UO31 cells after 48 hrs by sulforhodamine B assay; type: functional; conditions: UO-31, 48 h; procedure, shortened: as §2
[52] = system: PC-3; assay: Growth inhibition of human PC3 cells after 48 hrs by sulforhodamine B assay; type: functional; conditions: PC-3, 48 h; procedure, shortened: as §2
[53] = system: DU-145; assay: Growth inhibition of human DU145 cells after 48 hrs by sulforhodamine B assay; type: functional; conditions: DU-145, 48 h; procedure, shortened: as §1
[54] = system: MCF7; assay: Growth inhibition of human MCF7 cells after 48 hrs by sulforhodamine B assay; type: functional; conditions: MCF7, 48 h; procedure, shortened: as §2
[55] = system: NCI/ADR-RES; assay: Growth inhibition of human NCI/ADR-RES cells after 48 hrs by sulforhodamine B assay; type: functional; procedure, shortened: as §2
[56] = system: MDA-MB-231; assay: Growth inhibition of human MDA-MB-231 cells after 48 hrs by sulforhodamine B assay; type: functional; conditions: MDA-MB-231, 48 h; procedure, shortened: as §2
[57] = system: Hs-578T; assay: Growth inhibition of human Hs 578T cells after 48 hrs by sulforhodamine B assay; type: functional; procedure, shortened: as §2
[58] = system: MDA-MB-435; assay: Growth inhibition of human MDA-MB-435 cells after 48 hrs by sulforhodamine B assay; type: functional; conditions: MDA-MB-435, 48 h; procedure, shortened: as §2
[59] = system: BT-549; assay: Growth inhibition of human BT549 cells after 48 hrs by sulforhodamine B assay; type: functional; conditions: BT-549, 48 h; procedure, shortened: as §1
[60] = system: T47D; assay: Growth inhibition of human T47D cells after 48 hrs by sulforhodamine B assay; type: functional; procedure, shortened: as §2

COc1cc2c(cc1OCCCCOc1ccc(-c3nc4ccccc4s3)cc1)N=C[C@@H]1CCCN1C2=O
ΔTm [1]: 0.5 °C | GI50 [2]: 282 nM | GI50 [3]: 380 nM | GI50 [4]: 355 nM | GI50 [5]: 234 nM | GI50 [6]: 214 nM | GI50 [7]: 21.9 nM | GI50 [8]: 2630 nM | GI50 [9]: 1260 nM | GI50 [10]: 407 nM | GI50 [11]: 178 nM | GI50 [12]: 1450 nM | GI50 [13]: 741 nM | GI50 [14]: 2190 nM | GI50 [15]: 407 nM | GI50 [16]: 324 nM | GI50 [17]: 339 nM | GI50 [18]: 363 nM | GI50 [19]: 295 nM | GI50 [20]: 646 nM | GI50 [21]: 380 nM | GI50 [22]: 550 nM | GI50 [23]: 427 nM | GI50 [24]: 661 nM | GI50 [25]: 676 nM | GI50 [26]: 347 nM | GI50 [27]: 1510 nM | GI50 [28]: 1070 nM | GI50 [29]: 229 nM | GI50 [30]: 407 nM | GI50 [31]: 1260 nM | GI50 [32]: 537 nM | GI50 [33]: 389 nM | GI50 [34]: 2140 nM | GI50 [35]: 347 nM | GI50 [36]: 2190 nM | GI50 [37]: 794 nM | GI50 [38]: 2400 nM | GI50 [39]: 380 nM | GI50 [40]: 1150 nM | GI50 [41]: 331 nM | GI50 [42]: 759 nM | GI50 [43]: 1230 nM | GI50 [44]: 214 nM | GI50 [45]: 2040 nM | GI50 [46]: 363 nM | GI50 [47]: 355 nM | GI50 [48]: 191 nM | GI50 [49]: 631 nM | GI50 [50]: 479 nM | GI50 [51]: 661 nM | GI50 [52]: 295 nM | GI50 [53]: 269 nM | GI50 [54]: 324 nM | GI50 [55]: 1150 nM | GI50 [56]: 269 nM | GI50 [57]: 501 nM | GI50 [58]: 447 nM | GI50 [59]: 182 nM | GI50 [60]: 219 nM
